Measured values from ChEMBL document CHEMBL1938272 (Bioorg Med Chem, 2012).

Tests used:
[1] = target: NAD(P)H dehydrogenase [quinone] 1 (Mus musculus) (UniProt Q64669); experiment: Induction of QR1-mediated cytoprotective activity in mouse Hepa-1c1c7 cells at 50 uM assessed as cell survival; type: cell-based
[2] = target: NAD(P)H dehydrogenase [quinone] 1 (Mus musculus) (UniProt Q64669); experiment: Induction of QR1-mediated cytoprotective activity in mouse TAOc1 mutant Hepa cells at 50 uM assessed as cell survival; type: cell-based
[3] = target: NAD(P)H dehydrogenase [quinone] 1 (Mus musculus) (UniProt Q64669); experiment: Induction of QR1-mediated cytoprotective activity in mouse BPrc1 cells at 50 uM assessed as cell survival; type: cell-based
HEK293 = experiment: Inhibition of TNFalpha-activated NF-kappaB expressed in HEK293 cells at 50 uM by luciferase reporter gene assay; type: cell-based
[4] = system: Radical scavenging activity; experiment: Antioxidant activity assessed as DPPH free radical scavenging activity at 400 uM after 30 mins by spectrophotometry; type: functional
MCF7 = experiment: Antiproliferative activity against human MCF7 cells after 72 hrs by SRB assay; type: functional, cell-based; settings: MCF7, 72 h
How it was run: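 MCF-7 breast cancer cells exposed to serially diluted compounds (DMSO) for 72 h at 37 °C in CO2 incubator; fixed with 10% trichloroacetic acid, stained with 0.4% SRB, OD read at 515 nm. Zero-day control of 1 × 10^4 cells per well processed after 30 min. Survival = (OD test − OD zero-day)/(OD control − OD zero-day) × 100; IC50 from survival.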

Aromatase [5] = target: T1, Aromatase (Homo sapiens, UniProt P11511); settings: 2 h, read-out: Imax
T1 sequence (P11511 whole entry): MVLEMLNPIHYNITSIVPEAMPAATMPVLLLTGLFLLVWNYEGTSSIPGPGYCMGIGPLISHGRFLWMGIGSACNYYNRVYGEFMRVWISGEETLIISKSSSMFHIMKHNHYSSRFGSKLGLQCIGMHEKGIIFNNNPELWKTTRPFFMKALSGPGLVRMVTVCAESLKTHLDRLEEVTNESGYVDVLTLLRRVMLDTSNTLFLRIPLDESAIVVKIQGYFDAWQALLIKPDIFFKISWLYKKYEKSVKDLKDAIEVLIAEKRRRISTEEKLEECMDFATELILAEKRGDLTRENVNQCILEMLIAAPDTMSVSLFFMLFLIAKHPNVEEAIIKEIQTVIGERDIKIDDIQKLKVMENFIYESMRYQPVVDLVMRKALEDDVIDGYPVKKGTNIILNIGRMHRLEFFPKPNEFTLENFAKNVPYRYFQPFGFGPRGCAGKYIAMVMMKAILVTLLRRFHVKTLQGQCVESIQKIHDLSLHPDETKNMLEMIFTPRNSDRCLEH

Aromatase [6] = target: T1, Aromatase
RAW264.7 = experiment: Antiinflammatory activity in mouse RAW264.7 cells assessed as inhibition of LPS-induced NO production at 40 uM preincubated for 30 mins before LPS challenge by Griess method
[7] = target: NAD(P)H dehydrogenase [quinone] 1 (Mus musculus) (UniProt Q64669); experiment: Induction of QR1 activity in mouse Hepa-1c1c7 cells using MTT as substrate by spectrophotometry; type: cell-based
How it was run: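 Mouse hepatoma Hepa 1c1c7 cells were incubated with compound, then permeabilised with digitonin. QR1 activity was read as MTT reduction to formazan at 595 nm, with crystal violet total protein run in parallel. Induction ratio is activity versus control; CD is the concentration doubling activity, derived only when the ratio is above 2.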

NAD(P)H dehydrogenase [quinone] 1 (Mus musculus), sequence (Q64669 whole entry): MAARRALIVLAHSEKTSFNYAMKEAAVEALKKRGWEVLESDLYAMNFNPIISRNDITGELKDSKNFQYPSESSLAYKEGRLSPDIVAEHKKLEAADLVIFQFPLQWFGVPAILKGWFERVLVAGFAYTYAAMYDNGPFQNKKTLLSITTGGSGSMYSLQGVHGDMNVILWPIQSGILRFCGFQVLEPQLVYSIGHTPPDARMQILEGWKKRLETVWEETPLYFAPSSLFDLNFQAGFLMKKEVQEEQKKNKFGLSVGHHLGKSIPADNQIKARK

Structure (SMILES)	Survival [1] [%]	Survival [2] [%]	Survival [3] [%]	inhibition (HEK293) [%]	inhibition [4] [%]	IC50 (MCF7) [µM]	inhibition at 50 µM (Aromatase [5]) [%]	IC50 (Aromatase [6]) [µM]	inhibition at 40 µM (RAW264.7) [%]	CD [7] [µM]
Cc1cc(Br)ccc1-c1nsc(-c2ccc(Br)cc2C)n1	71.3	68.6	95.9	6.7	2.2	39.8	47.8	> 50	23.3	–
Clc1cccc(-c2nsc(-c3cccc(Cl)c3Cl)n2)c1Cl	47	74.5	56.3	0	11.1	10.2	45.9	> 50	21.4	2
c1ccc2cc(-c3nsc(-c4ccc5ccccc5c4)n3)ccc2c1	88.8	96.9	98.1	–	1.1	–	15.8	> 50	0.5	–
Ic1ccc(-c2nsc(-c3ccc(I)cc3)n2)cc1	105	–	–	0	–	–	36.7	> 50	20.3	–
Fc1ccccc1-c1nsc(-c2ccccc2F)n1	86.2	82.5	88.4	–	3.8	31.4	53.2	> 50	24.6	–
Fc1ccc(-c2nsc(-c3ccc(F)cc3)n2)cc1	96.3	83	86.4	0	6.9	18.8	45.2	> 50	22.2	–
Oc1ccc(CCc2cc(O)cc(O)c2)cc1 [DIHYDRORESVERATROL]	82.6	–	–	16.7	14.7	30.3	37.8	> 50	36.2	–
FC(F)(F)c1ccc(-c2nsc(-c3ccc(C(F)(F)F)cc3)n2)cc1	97.9	91	71	0	2.5	–	41	> 50	8.5	–
Cc1ccc(-c2nsc(-c3ccc(C)cc3Br)n2)c(Br)c1	49.6	–	–	0	3.4	–	48.3	> 50	25	–
Clc1ccc(-c2nsc(-c3ccc(Cl)cc3Cl)n2)c(Cl)c1	30.6	82.4	89.8	–	2.9	–	40.3	> 50	25	–
O=[N+]([O-])c1ccc(-c2nsc(-c3ccc([N+](=O)[O-])cc3)n2)cc1	78.9	–	–	–	7.3	–	29.4	> 50	1.6	–
FC(F)(F)c1ccccc1-c1nsc(-c2ccccc2C(F)(F)F)n1	88.8	89.8	81	0	2.9	–	21.6	> 50	6.7	–
N#Cc1ccc(-c2nsc(-c3ccc(C#N)cc3)n2)cc1	46.2	–	–	–	6	31.3	38.5	> 50	-0.4	–
COc1ccc(-c2nsc(-c3ccc(OC)cc3)n2)cc1	94.2	–	–	–	3.1	17.4	11.1	> 50	1.7	–
Clc1ccc(-c2nsc(-c3ccc(Cl)c(Cl)c3)n2)cc1Cl	80	–	–	–	9.6	23.5	23	> 50	21.5	–
N#Cc1cccc(-c2nsc(-c3cccc(C#N)c3)n2)c1	57.9	–	–	–	1.4	–	22.1	> 50	26.4	–
CC(C)(C)c1ccc(-c2nsc(-c3ccc(C(C)(C)C)cc3)n2)cc1	47.5	74.1	85.1	0	2.9	–	43.5	> 50	0.5	27.7
Brc1ccccc1-c1nsc(-c2ccccc2Br)n1	72.5	99.1	100	0	1.8	35	44.8	> 50	9.1	–
Cc1ccc(-c2nsc(-c3ccc(C)cc3)n2)cc1	96.8	–	–	–	7.2	–	21.3	> 50	9.6	–
Brc1ccc(-c2nsc(-c3ccc(Br)cc3)n2)cc1	87	80.1	60.3	0	0.8	–	37.4	> 50	17.1	–
Clc1ccc(-c2nsc(-c3ccc(Cl)cc3)n2)cc1	78.3	77.8	79.3	0	2.7	–	9.7	> 50	5.1	4
CCCCc1ccc(-c2nsc(-c3ccc(CCCC)cc3)n2)cc1	100	–	–	–	2.1	–	35.5	> 50	-3.5	–
Fc1cccc(-c2nsc(-c3cccc(F)c3)n2)c1	77.6	77.1	73.5	–	1.3	34.5	41.8	> 50	3.2	–
Oc1ccc(/C=C/c2cc(O)cc(O)c2)cc1	88.7	86.3	86.3	–	–	–	–	–	–	–
